# Assay outcomes deposited in PubChem by several laboratories.
# PP1 counter: counter-screen for PP5 inhibitors: inhibitors of human PP1-alpha; P62136; purified PP1alpha, OMFP fluorescence; inhibition, % at 6.7 µM; hit rate 0.9% among 320,000;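 active = inhibition above the mean inhibition of all tested compounds plus 3 SD, computed separately for each screening campaign, cut at about 15% in these data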
# Target sequence (P62136 whole entry, looked up): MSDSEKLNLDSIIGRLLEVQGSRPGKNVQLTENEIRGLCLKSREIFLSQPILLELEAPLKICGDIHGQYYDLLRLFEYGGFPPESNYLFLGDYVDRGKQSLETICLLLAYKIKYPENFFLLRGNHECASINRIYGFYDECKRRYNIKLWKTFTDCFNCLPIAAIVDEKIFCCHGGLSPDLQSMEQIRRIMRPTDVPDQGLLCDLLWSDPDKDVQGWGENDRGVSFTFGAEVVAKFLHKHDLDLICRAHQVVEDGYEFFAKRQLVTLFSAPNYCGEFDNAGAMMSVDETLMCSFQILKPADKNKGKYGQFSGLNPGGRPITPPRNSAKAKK
# UBC13 inh: human UBC13 polyubiquitination inhibition; hit rate 0.47% among 330,000; inhibition, % at 20 µM; UBC13 polyubiquitin chain formation, TR-FRET; P61088; in the data active = inhibition above about 45%, passing the limit was not always enough
# Target sequence (P61088 whole entry, looked up): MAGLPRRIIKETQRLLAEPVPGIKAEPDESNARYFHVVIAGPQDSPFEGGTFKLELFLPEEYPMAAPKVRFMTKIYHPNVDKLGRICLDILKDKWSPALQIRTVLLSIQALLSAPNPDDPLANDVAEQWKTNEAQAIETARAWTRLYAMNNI
# T cruzi inh: blocks replication of Trypanosoma cruzi; hit rate 1.4% among 300,000; AID 1885; T. cruzi beta-gal in NIH3T3, luminescence, 90 h; inhibition, % (concentration not given with the values);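 active = mean inhibition across valid replicates above about 55%, limit read from the data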;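 note: signal also drops with host cell toxicity which is not excluded here; 0% = plate median of DMSO wells and 100% = zero luminescence signal; higher percent means less beta-gal luminescence so fewer parasites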
#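 Test system: β-gal T. cruzi (Tulahuen C4) inside NIH/3T3 cells / Quantity: 5,000 cells/well / Measured by: luminescence from GalScreen with 0.05% NP40, read after 60 min / Medium: DMEM plus 2% FBS / Measure: parasite load inhibition, % / Reagent: Tulahuen C4 trypomastigotes, 5000/well / Schedule: co-culture of at least 90 h after 3 h attachment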
# AI-2 QS mod: modulates the Vibrio harveyi AI-2 quorum sensing system; Vibrio harveyi JMH597 AI-2 luminescence/OD600 ratio, 9 h; active compounds read low; strain lacks LuxN and CqsS sensors; 0 = neutral-control median; activity change, % at 7.5 µM; hit rate 0.4% among 300,000; AID 2094; in the data active = activity change below about -75%, passing the limit was not always enough;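 note: luminescence divided by OD600 gain over 9 h not by final OD600 alone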
# pCIP destab: p/CIP protein destabilization. Q05BA5. F442A p/CIP-EGFP cells, EGFP fluorescence, 16 h. decrease of EGFP signal, % at 10 µM. hit rate 0.01% among 290,000. AID 1984;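 active = EGFP signal decrease of at least 30% at 10 µM or well 3 SD below plate mean, unless failing retest; inactive = the rest, including hits failing retest or dose response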
# PP1 confirm: confirmation of human PP1 phosphatase inhibitors. shares compounds with PP1 counter. purified PP1alpha, OMFP substrate fluorescence. inhibition, % at 6.7 µM. hit rate 52% among 1,900. AID 2358;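 active = mean PP1 inhibition above a set limit taken from the earlier primary screen, cut at about 15% in these data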
# PP5 inh counter: counter-screen for PP1 inhibitors: human PP5 phosphatase inhibition; AID 2360; shares compounds with PP1 counter; purified PP5c, OMFP fluorescence; hit rate 4% among 1,900; inhibition, % at 6.7 µM;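 active = mean PP5 inhibition over triplicate wells above about 9.5% taken from the earlier PP1 screen, limit read from the data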
# * marks the source's active call; other numbers are inactive results; ? = inconclusive; · = no result given. The list is not random: actives were taken first. Their share in the collection is about 2.8%.
SMILES,PP1 counter,UBC13 inh,T cruzi inh,AI-2 QS mod,pCIP destab,PP1 confirm,PP5 inh counter
O=C(CN1C(=O)/C(=C2\SC(=S)N(CCS(=O)(=O)O)C2=O)c2ccccc21)Nc1cccc(Br)c1,36.6*,·,-2.4,21.6,-2.7,38.8*,-1.6
CSc1cccc(NC(=S)N(CCC(C)C)C2CCN(C(C)C)CC2)c1,3.0,-1.0,-6.9,3.2,3.3,·,·
O=C(N/N=C/c1ccccn1)c1cc(-c2cccc3ccccc23)n[nH]1,18.9*,-10.4,5.7,46.9,-7.3,26.6*,2.7
COC(=O)c1ccc(Cn2nnc3c(=O)[nH]c(C4CCCN(S(=O)(=O)c5ccc(C)cc5)C4)nc32)cc1 (stereo unspecified),-1.5,-4.2,-1.4,13.4,-2.7,·,·
COc1cccc(/C=N/NC(=O)c2ccc(-c3ccccc3)cc2)c1O,22.0*,-17.3,-7.5,10.8,2.8,24.8*,2.0
Cc1nc(N2CCCCC2C)c2c(C)c(C(=O)Nc3cccc(C(F)(F)F)c3)sc2n1 (stereo unspecified),-1.4,39.0,50.7,12.7,-8.4,·,·
CC(C)C(C(=O)O)N1C(=O)/C(=C/C=C/c2ccco2)SC1=S (stereo unspecified),19.5*,?,9.1,-2.9,-23.8,14.2,-3.1
Cc1ccc(Cn2nnc3c(=O)[nH]c(C4CCN(S(=O)(=O)c5ccc(C)cc5)CC4)nc32)cc1,14.5,18.3,6.9,20.8,-20.3,·,·
CCN(Cc1ccccc1)C(=O)c1cc(S(=O)(=O)N2CCOCC2)cn1C,-3.7,-9.5,-3.3,-4.0,0.3,·,·
CC(C(=O)OCC(=O)NC1CCCCC1)N1C(=O)c2ccccc2C1=O (stereo unspecified),·,12.5,·,·,·,·,·
COc1ccc(OC)c(/C=C/C(=O)OCC(=O)Nc2nnc(-c3ccccc3)o2)c1,32.7*,-16.2,·,·,·,28.1*,-1.6
O=c1cc(-c2ccc([N+](=O)[O-])cc2)nc2cc(-c3ccc(F)cc3)[nH]n12,35.3*,-13.0,-9.2,26.8,-5.6,34.3*,1.2
OC(COc1ccc2ccccc2c1)Cn1ccnc1 (stereo unspecified),-4.5,10.5,48.2,18.9,3.9,·,·
Nn1c(SCC(=O)NCc2ccc3c(c2)OCO3)nnc1C(F)(F)F,·,-5.9,·,·,·,·,·
COc1ccc(CCN2CC(C(=O)Nc3cc(F)ccc3F)CC2=O)cc1OC (stereo unspecified),-7.1,7.0,4.7,23.9,·,·,·
O=C(c1ccc(CN2CCOCC2)cc1)N1CCN(c2cccc(Cl)c2)CC1,-2.0,-4.8,?,27.5,-8.1,·,·
CCCCCC(=O)Cc1cc(O)cc2c1C(=O)Oc1cc(O)c(C(=O)O)c(CCCCC)c1O2,28.9*,-15.2,-12.0,-2.4,4.9,37.5*,3.2
O=C(Nc1ccc2c(c1)OCO2)C1(S(=O)(=O)c2ccc(Cl)cc2)CC1,1.2,-8.6,-15.9,-5.7,-15.4,·,·
CSc1nsc(SCC(=O)Nc2nc3ccc(C)cc3s2)n1,25.9*,-1.3,-14.5,32.8,-5.0,18.7*,-4.8
O=C(O)C1CCN(C(=O)CSc2nc3ccccc3c(=O)n2Cc2ccccc2)CC1,0.4,-1.3,-15.6,20.6,-1.2,·,·
CCOC(=O)c1cc(-c2cccs2)nc2c1c(C)nn2-c1ccccn1,22.6*,36.6,6.9,10.4,-1.4,24.7*,-2.0
N#Cc1c(SCC(=O)Nc2nc3ccccc3s2)sc2c(O)cc(=O)[nH]c12,18.7*,-21.7,·,·,·,0.9,-2.9
O=C(Nc1ccc(Nc2ccncc2)cc1)c1ccc(Nc2ccnc3ccc([N+](=O)[O-])cc23)cc1[N+](=O)[O-],41.4*,·,-1.6,21.7,-9.1,-10.8,1.5
COc1cc(CN(C2CCCCC2)S(=O)(=O)c2ccc(S(=O)(=O)N(C)C3CCCCC3)cc2)cc(OC)c1OC,18.6*,4.5,50.2,0.1,1.8,-1.7,-2.5
CCS(=O)(=O)N1CCC(C(=O)Nc2ccc(C(C)=O)cc2)CC1,-4.2,-6.3,-18.9,28.9,-11.0,·,·
SMILES,PP1 counter,UBC13 inh,T cruzi inh,AI-2 QS mod,pCIP destab,PP1 confirm,PP5 inh counter
COc1ccc(N(CC(=O)NCc2ccco2)C(=O)CNS(=O)(=O)c2ccc(Cl)cc2)cc1,-2.9,1.8,6.7,19.9,1.6,·,·
CC(C(=O)NC(C)(C)C)N(Cc1cccs1)C(=O)CCN1CCc2ccccc21 (stereo unspecified),0.0,0.8,26.7,7.7,7.9,·,·
N#C/C(=C/c1ccc(-c2ccc(S(N)(=O)=O)cc2)o1)c1nc2ccccc2s1,19.6*,-23.4,·,·,-270.9,21.9*,-6.9
Clc1ccccc1CN(Cc1ccccc1)C(c1cccs1)c1nnnn1C1CCCC1 (stereo unspecified),7.1,-1.2,35.2,·,-15.3,·,·
O=C(O)C1Nc2ccc(Br)cc2C2C=CCC12 (stereo unspecified),38.1*,8.1,0.1,12.7,-2.9,5.6,-2.0
CSCCC(NC(=O)c1ccccc1Cl)C(=O)NCC(c1ccco1)N1CCCCC1 (stereo unspecified),44.6*,-4.5,-13.6,31.9,·,-5.2,-1.8
CCOC(=O)c1cnc(-n2nc(C)cc2C)nc1NC(C)c1ccccc1 (stereo unspecified),39.1*,17.0,60.1*,29.6,3.4,53.3*,5.5
Cc1ccc(C2=NN(C(=O)CCC(=O)O)C(c3cn(-c4ccccc4)nc3-c3ccc(C)cc3)C2)cc1 (stereo unspecified),19.9*,-22.4,0.2,38.7,-7.0,22.6*,2.3
CCC(C)Sc1cccc(-c2nc3ccc(Cl)cn3c2NCc2ccccc2)c1 (stereo unspecified),19.4*,8.6,24.4,26.4,·,5.4,2.8
CC(C)(C)C(=O)Nc1ccccc1-c1nc2ccccc2[nH]c1=O,-3.0,-16.4,11.7,4.5,-6.3,·,·
O=C(CN1C(=O)S/C(=C\c2ccc(Cl)cc2)C1=O)NNC(=O)c1ccccc1O,18.5*,·,12.4,29.3,5.9,12.4,-5.6
O=C1CCCC/C1=C/NCc1ccccc1,-2.9,-0.9,-17.4,22.5,-0.2,·,·
CCOc1ccccc1NC(=O)C(CC)Sc1nc2ccncc2[nH]1 (stereo unspecified),5.7,35.8,11.7,-25.7,9.5,·,·
CCOC(=O)c1c(C)[nH]c(C(=O)OCC(=O)NCc2ccc(C)cc2)c1C,18.8*,-18.2,·,·,·,11.5,-4.6
CN1CCN(C(c2ccc(C(F)(F)F)cc2)c2cc(Cl)c3cccnc3c2O)CC1 (stereo unspecified),21.2*,8.6,59.0*,-85.0*,-26.3,1.6,-2.6
Cc1cc(C)n2nc(C(=O)N/N=C/c3cccc(Cl)c3)nc2n1,17.8*,-9.8,4.7,28.9,-1.3,0.2,-2.0
CC(=NC1CC1)c1c(-c2ccccc2)[nH]n(-c2nc3ccccc3s2)c1=O,7.9,17.9,16.7,27.8,8.4,·,·
CCn1c(SCC(=O)Nc2nc3ccccc3s2)nc2c(c1=O)SC(C)C2 (stereo unspecified),3.4,0.7,-10.7,37.7,-13.7,·,·
